Compounds with a hit are over-represented: about 2.6% of the library has one in this group of screens.
rCAG RNA binder = r(CAG) repeat RNA binding; inhibition, % at 3 µM; AID 651821; TO-PRO-1 dye displacement fluorescence; 370,000 compounds, 1.3% hits;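 active = inhibition above the plate cutoff, the mean of all test compounds on that plate plus 3 SD, cut at about 35% in these data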;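 note: higher means more dye released from RNA so lower well fluorescence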
Rev-erbA mod = modulates human Rev-erb alpha binding to DNA; P20393; Rev-erbα–FITC-DNA binding, fluorescence polarization, 90 min; activity, % at 10 µM; 370,000 compounds, 0.79% hits; AID 1259318;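 active = activity above about 14%, limit read from the data; passing the limit was not always enough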
NR2E3 ag-1 = activates human photoreceptor nuclear receptor NR2E3; Q9Y5X4; GST-NR2E3/biotin-RetCOR TR-FRET, 1536-well; inhibition of corepressor binding, % at 4.78 µM; 320,000 compounds, 0.12% hits;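 active = percent inhibition above the cutoff of mean plus 3 SD of all tested compounds, set per screening campaign, cut at about 20% in these data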
Target sequence (Q9Y5X4 whole entry, looked up): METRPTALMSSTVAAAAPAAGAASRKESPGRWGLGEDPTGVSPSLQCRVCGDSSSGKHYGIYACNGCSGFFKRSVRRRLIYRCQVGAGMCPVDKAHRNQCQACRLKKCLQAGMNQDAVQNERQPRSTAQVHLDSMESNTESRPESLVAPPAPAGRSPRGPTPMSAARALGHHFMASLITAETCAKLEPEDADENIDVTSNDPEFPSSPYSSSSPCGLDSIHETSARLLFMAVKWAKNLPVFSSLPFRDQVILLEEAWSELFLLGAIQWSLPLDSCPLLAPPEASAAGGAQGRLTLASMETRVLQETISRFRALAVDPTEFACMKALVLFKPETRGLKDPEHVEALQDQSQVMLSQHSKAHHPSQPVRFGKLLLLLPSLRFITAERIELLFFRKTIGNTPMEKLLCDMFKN
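Material: NR2E3–RetCOR corepressor complex | Quantity: 1.35 nM GST-tagged NR2E3 final | Schedule: 5 h at 4 °C | Replication: Singlicate compound wells | Reagent: RetCOR corepressor, biotinylated, 7 nM | Controls: Biotin wells as high control, 0.6% DMSO wells as low control | Signal: TR-FRET, Eu(K)-anti-GST donor, streptavidin-D2 acceptor, ex 340, em 617/671 nm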
PG9 binder = small molecules binding HIV-1 gp120 antibody PG9 | inhibition, % at 6.7 µM | TR-FRET gp120-PG9 antibody binding | 360,000 compounds, 0.43% hits; in the data active = inhibition above about 8.5%
NR2E3 ag-2 = activates human NR2E3 receptor | AID 602229 | inhibition of corepressor binding, % at 3.98 µM | Q9Y5X4 | CHO-S Gal4-NCOR/VP16-NR2E3 two-hybrid, luciferase | 360,000 compounds, 0.35% hits;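 active = inhibition above the mean of all tested compounds plus 3 SD, cut at about 70% in these data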;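 note: higher means lower luciferase signal from less NR2E3 corepressor binding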
NR2E3 ag confirm = confirmation of human NR2E3 agonists; CHO-S mammalian two-hybrid NR2E3-NCOR, luciferase luminescence; inhibition, % at 3.98 µM; 2,300 compounds, 51% hits; shares compounds with NR2E3 ag-2;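 active = average inhibition above a cutoff equal to the mean inhibition of all tested compounds plus one SD, cut at about 70% in these data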
VP16 counter = reduces GAL4-VP16 reporter signal in NR2E3 counterscreen. CHO-S GAL4-VP16 luciferase reporter, luminescence. shares compounds with NR2E3 ag-2. 2,300 compounds, 29% hits. inhibition, % at 3.98 µM;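 active = mean inhibition above a cutoff equal to the average over all tested compounds plus one standard deviation, cut at about 70% in these data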;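 note: luciferase from a UAS reporter driven by GAL4-VP16 transactivation; higher means less reporter light so more repression of VP16 activity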
Of the large screens only hits and unclear results are named; the others gave an inactive call (follow-up assays come after a bar, where shown).

CCc1cc(=O)oc2cc(C)cc(OCC(=O)NCCCN3CCOCC3)c12	none
O=[N+]([O-])c1ccc(NS(=O)(=O)c2ccc(Cl)c(Cl)c2)cc1	NR2E3 ag-2 101 (no result: NR2E3 ag-1) | NR2E3 ag confirm 99 | VP16 counter 91
COc1ccc(N2CCN(c3ncnc4c3[nH]c3ccccc34)CC2)cc1	NR2E3 ag-2 77 | NR2E3 ag confirm 95 | VP16 counter 81
Cc1ccc(S(=O)(=O)N2CCCCC2)cc1NC(=O)c1cc(F)c(F)c(F)c1F	none (no result: NR2E3 ag-1)
COC(=O)c1ccc(CSc2ccccc2NC(=S)Nc2cccc(C(F)(F)F)c2)o1	none (no result: NR2E3 ag-1)
c1ccc(N2CCN(c3nc(-c4ccccn4)nc4ccccc34)CC2)cc1	NR2E3 ag-2 100 | NR2E3 ag confirm inactive | VP16 counter inactive
O=[N+]([O-])c1ccc(Sc2cccc3cccnc23)c([N+](=O)[O-])c1	NR2E3 ag-2 78 | NR2E3 ag confirm inactive | VP16 counter inactive
CCC1=C(CC2NCCc3ccccc32)CC2c3cc(OC)c(OC)cc3CCN2C1 (stereo not given)	NR2E3 ag-2 97 (no result: NR2E3 ag-1) | NR2E3 ag confirm 90 | VP16 counter 87
C[C@H](CO)N1C[C@H](C)[C@@H](CN(C)C(=O)c2cnccn2)Oc2cc(C#CCC3CCCC3)ccc2S1(=O)=O	none (no result: NR2E3 ag-1)
O=C(CSc1ccccn1)NC1CCCC1	none (no result: rCAG RNA binder, Rev-erbA mod, PG9 binder, NR2E3 ag-2)
Cc1c(CCC(=O)NCCC(=O)O)c(=O)oc2cc3occ(-c4ccccc4)c3cc12	none
COc1ccc(C(=O)Nc2ccc(-c3n[nH]c(=S)o3)cc2)cc1OC	none
Fc1ccc2[nH]c3c(N4CCN(c5ccccc5)CC4)ncnc3c2c1	NR2E3 ag-2 80 | NR2E3 ag confirm 96 | VP16 counter 80
Cc1ccccc1Oc1nc(-c2ccccn2)nc2ccccc12	none | NR2E3 ag confirm inactive | VP16 counter inactive
Cc1ccc(OCCOC(=O)c2cc(S(=O)(=O)N3CCCCC3)ccc2N2CCOCC2)cc1	none | NR2E3 ag confirm 72 | VP16 counter inactive
C=C(C)[C@H]1CC=C(C(=O)O)CC1	none (no result: rCAG RNA binder, NR2E3 ag-1, PG9 binder, NR2E3 ag-2)
O/N=C/c1cc(Br)ccc1OCc1ccccc1F	none
CC12CCC(=O)C=C1CCC1C2CCC2(C)C(c3csc(N)n3)CCC12 (stereo not given)	NR2E3 ag-2 75 (no result: NR2E3 ag-1) | NR2E3 ag confirm 94 | VP16 counter 76
O=C(OCCOc1ccc(Cl)cc1)c1cc(S(=O)(=O)N2CCCCC2)ccc1N1CCOCC1	none (no result: NR2E3 ag-1) | NR2E3 ag confirm 73 | VP16 counter inactive
COc1ccc(CCNc2ncnc3[nH]ncc23)cc1OC	none
COc1cc(CN(C)c2ncnc3sccc23)ccc1OC(F)F	NR2E3 ag-2 84 | NR2E3 ag confirm 74 | VP16 counter inactive
COc1ccc(OC)c(-c2csc(NC(=O)Cc3cc(OC)c(OC)c(OC)c3)n2)c1	none | NR2E3 ag confirm inactive | VP16 counter inactive
CCc1cccc(CC)c1NC(=O)/C(C#N)=C/c1ccccc1C(F)(F)F	NR2E3 ag-2 75 | NR2E3 ag confirm inactive | VP16 counter inactive
COc1cnc(-c2ccccn2)nc1N(C)c1ccccc1	NR2E3 ag-2 105 | NR2E3 ag confirm 94 | VP16 counter inactive
Cc1ccc(/C=C2\SC(=S)N(CCCC(=O)Nc3ccccn3)C2=O)cc1	none | NR2E3 ag confirm inactive | VP16 counter 93
COc1cc(C2C(C(=O)c3cccs3)=C(O)C(=O)N2CCN2CCOCC2)cc(OC)c1OC (stereo not given)	none
O=C(C1=C(c2ccccc2)C(=O)c2ccccc2C1=O)c1ccccc1	NR2E3 ag-2 78 (no result: NR2E3 ag-1) | NR2E3 ag confirm 99 | VP16 counter 93
COc1cnc(-c2ccccn2)nc1Oc1cccc(C(F)(F)F)c1	none
CCC(C)(C)C(=O)N1CCc2cc(S(=O)(=O)N(C)Cc3ccco3)ccc21	none (no result: NR2E3 ag-1, PG9 binder, NR2E3 ag-2)
S=c1[nH]nc(-c2cc(-c3ccccc3)n[nH]2)n1/N=C/c1ccc(Cl)cc1	none
CC[C@H]1CN2CCc3cc(OC)c(OC)cc3C2C[C@@H]1C[C@H]1NCCc2cc(OC)c(OC)cc21 (stereo not given in full)	NR2E3 ag-2 104 | NR2E3 ag confirm 98 | VP16 counter 98
